Assay outcomes deposited in PubChem by Broad Institute.
ALR inh: inhibitors of human ALR sulfhydryl oxidase, primary screen, biochemical, H2O2 detection, HRP-luminol luminescence, single point | FAD-linked sulfhydryl oxidase ALR (Homo sapiens), P55789 | purified ALR, DTT oxidation | inhibition, % (concentration not given with the values) | 290,000 tested, 3.8% active | AID 485317, 2010;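 active = mean replicate inhibition above about 79%, with every replicate also reaching it, limit read from the data; inconclusive = only one of the two criteria met; inactive = mean below limit and not every replicate reaching it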
Target sequence (P55789 whole entry, looked up): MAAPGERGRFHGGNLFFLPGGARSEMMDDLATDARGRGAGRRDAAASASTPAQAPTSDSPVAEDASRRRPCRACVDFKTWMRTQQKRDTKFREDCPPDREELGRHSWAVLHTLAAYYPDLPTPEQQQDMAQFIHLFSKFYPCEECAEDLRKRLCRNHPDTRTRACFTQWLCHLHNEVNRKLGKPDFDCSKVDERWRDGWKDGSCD
CAL PDZ FP-1: CAL PDZ peptide-binding inhibitors, primary screen, biochemical, fluorescence polarization, Cer-tagged CAL PDZ, HTS | 330,000 tested, 0.02% active | purified CAL PDZ, TMR-peptide fluorescence polarization, 1 h | AID 504414, 2011 | inhibition, % at 20 µM;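 active = highest replicate inhibition of at least 40%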;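 also: plate controls were DMSO neutral control wells for no effect and unlabeled competitor peptide control wells for full effect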
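Assay system – tagged CAL PDZ protein CerCALP, purified · Timing – 1 h at RT · Compound – single point, 20 µM · Measured by – fluorescence polarization from S- and P-plane intensities, G-factor corrected · Evaluation – inhibition from polarization loss · Probe or stimulus – TMR reporter peptide T*-PRC34 · Buffer or medium – pH 7.4 phosphate-saline buffer, reducing agent, detergent, IgG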
Dyrk1A ADPGlo: rat Dyrk1A kinase inhibitors, primary screen, biochemical, single point, plate reader; Dual specificity tyrosine-phosphorylation-regulated kinase 1A (Rattus norvegicus), Q63470; ADP-Glo luminescence, NFATc1 peptide; inhibition, % at 12.5 µM; 310,000 tested, 0.43% active; AID 504441, 2011; in the data active = inhibition above about 50%;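 also: plate controls were vehicle with enzyme for no effect and no enzyme for full effect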
Rtt109 Vps75: inhibitors of C. albicans Rtt109/Vps75 HAT, primary screen, biochemical, ThioGlo CoA-SH fluorescence, plate reader | AID 540336, 2011 | inhibition, % at 34.9 µM | purified Rtt109/Vps75, 4 h | 330,000 tested, 0.16% active | Histone acetyltransferase RTT109 (Candida albicans (strain SC5314 / ATCC MYA-2876)), …;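 active = inhibition of at least 50% in every replicate; inconclusive = best replicate reaches 50% inhibition but some replicates fall short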
Target sequence (Q5AAJ8 whole entry, looked up): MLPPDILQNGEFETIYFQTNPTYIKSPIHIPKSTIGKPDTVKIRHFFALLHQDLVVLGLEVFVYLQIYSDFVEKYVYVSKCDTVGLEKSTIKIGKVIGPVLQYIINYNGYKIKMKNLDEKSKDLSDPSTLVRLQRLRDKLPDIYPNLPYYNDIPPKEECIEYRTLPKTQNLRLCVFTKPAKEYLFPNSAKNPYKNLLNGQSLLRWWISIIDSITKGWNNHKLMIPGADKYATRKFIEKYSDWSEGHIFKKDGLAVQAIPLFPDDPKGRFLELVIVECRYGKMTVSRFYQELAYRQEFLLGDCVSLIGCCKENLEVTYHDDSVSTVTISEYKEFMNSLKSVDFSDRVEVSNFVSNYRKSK
CAL PDZ FP-2: untagged CAL PDZ binding inhibitors, primary screen, biochemical, fluorescence polarization, HTS. Golgi-associated PDZ and coiled-coil motif-containing protein (Homo sapiens), Q9HD26. AID 602252, 2012. inhibition, % at 24.9 µM. purified CAL PDZ, TMR-peptide fluorescence polarization, 1 h. 300,000 tested, 0.92% active;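 active = mean inhibition of at least 30% with at least half of replicates also reaching 30%; inconclusive = no clear call, values can overlap the other calls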;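 also: 0% = DMSO neutral control and 100% = excess unlabeled competitor peptide PRC23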
Numbers without * were called inactive; ? = inconclusive; · = no result given. Shown are actives, neighbours in structure and some others; about 4.3% of the full set was active somewhere.

SMILES	ALR inh	CAL PDZ FP-1	Dyrk1A ADPGlo	Rtt109 Vps75	CAL PDZ FP-2
COc1ccc(C(=O)Nc2c(N)nc(SCC(=O)NCC3CCCO3)[nH]c2=O)cc1OC (centres undefined)	1	-1	·	0	92*
CC(=O)N1CCN(c2ccc(Nc3nc(C)nc4c3oc3ccccc34)cc2)CC1	96*	-1	3	-9	0
CC(C)(O)C#Cc1ccc([C@@H]2C[C@H]3CN(c4ccccc4)C(=O)[C@]34CCCN24)s1	92*	-2	0	4	-1
Cc1ccc([N+](=O)[O-])cc1S(=O)(=O)Nc1ccc(N2CCOCC2)cc1	99*	0	-1	-1	-4
COc1ccccc1OC(C)C(=O)N1CCN(Cc2ccc3c(c2)OCO3)CC1 (centres undefined)	-7	-3	0	-2	12
CC(C)[C@H](NC(=O)OC(C)(C)C)C(=O)N/N=C/c1ccc2nccnc2c1	·	-1	-2	0	70*
CC(=O)c1ccc(N2CCN(C(=O)Cn3cnc(S(=O)(=O)N4CCCCC4)c3)CC2)cc1	-1	-1	-1	2	-2
O=C(Nc1ccc([N+](=O)[O-])cc1)Nc1ccc(N2CCOCC2)c2nonc12	-13	1	3	1	·
O=C(Nc1ccc(Cl)cc1)N1CCSC1=NCc1ccccc1	1	0	3	9	-4
O=CNNC(=O)c1cccc([N+](=O)[O-])c1	1	-1	-1	-5	·
CCC(Cc1ccccc1)NC(=O)C1CC1 (centres undefined)	1	0	1	5	1
O=[N+]([O-])c1ccccc1/C=C/CN1CCN(Cc2ccc3c(c2)OCO3)CC1	-12	-1	1	7	-1
Cc1[nH]c2ccccc2c1-c1csc(NC(=O)CSCCO)n1	99*	1	6	1	1
O=C(N/N=C/c1sc(=O)n(-c2ccccc2)c1Cl)c1ccncc1	98*	-3	2	-2	-8
CC1CNC(=S)N(c2ccc(F)cc2)C1=O (centres undefined)	·	0	-7	-7	1
CN(C)C(=O)CSc1nc(-c2cccs2)c(-c2cccs2)[nH]1	99*	-2	-8	-6	-1
NC(=O)c1nc(-c2cccs2)nc2c1[nH]c(=O)n2-c1ccc(F)cc1	1	0	2	-3	·
O=C(CCn1c(=S)[nH]c2ccccc2c1=O)N1CCOCC1	85*	0	6	-6	·
COc1cccc(C(C(=O)NC2CCCC2)N(CC2CCCO2)C(=O)Cc2cccs2)c1 (centres undefined)	-17	0	1	3	1
O=C(NCCN1CCOCC1)c1ccc(CS(=O)(=O)c2c(Cl)cccc2Cl)o1	1	-1	7	7	32*
COC(=O)Cc1csc(Nc2ccc(F)c(Cl)c2)n1	15	1	21	-17	4
C/C=C/n1ccnc1CC(O)(c1ccccc1)c1ccc(C)cc1 (centres undefined)	1	-1	·	60*	-1
CSc1ccccc1NC(=O)c1noc(C)c1[N+](=O)[O-]	3	-1	0	3	-2
CCn1c(CSc2nnc(C)n2-c2ccccc2)nc2cc(S(=O)(=O)N(C)C)ccc21	·	-1	1	-2	-1
COc1ccc(CNC(=O)C(=O)NCC2CCCN2S(=O)(=O)c2cccs2)cc1 (centres undefined)	-9	0	-6	-1	-2
SMILES	ALR inh	CAL PDZ FP-1	Dyrk1A ADPGlo	Rtt109 Vps75	CAL PDZ FP-2
CCOC(=O)C1=C(COC(=O)c2ccc(OC)c(S(=O)(=O)N3CCOCC3)c2)NC(=O)NC1C (centres undefined)	·	0	-2	5	-1
O=C(NC(=S)N1CCN(c2ccc(O)cc2)CC1)c1ccco1	99*	0	-3	13	·
CCOCC(=O)Nc1cccc(OC)c1	-9	-1	6	0	66*
CC(=O)Nc1ccc(C(=O)N2CC(=O)NC(=O)C2)cc1	-3	1	4	63*	4
S=C(NCCc1ccccc1)Nc1c(Cl)cccc1Cl	2	0	-3	0	0
COC(=O)c1c(N2C(=O)[C@H]3[C@@H](C2=O)[C@]2(C(=O)Nc4c(C)cc(C)cc42)N2CCC[C@@H]32)sc(C)c1C	-5	0	1	·	66*
COc1cccc(OC)c1C(=O)N1CCN=C1SCc1cccnc1	99*	·	-4	-4	-4
Cc1c(C(=O)N/N=C/c2ccncc2)no[n+]1[O-]	-2	-1	15	0	·
COc1ccc(NC(=O)C2CCC(=O)N2C(=O)OCc2ccccc2)cc1 (centres undefined)	-2	-1	6	-3	·
CCOC(=O)C(=O)N/N=C(/c1ccccc1)c1ccc(OC)cc1	-7	0	-1	12	·
CCCCCc1c2c(cc(O)c1C(=O)O)OC(=O)c1c(cc(OC)cc1C(=O)CCCC)O2	98*	-1	7	1	-1
CCc1c(C(=O)NCc2cnn(C)c2)csc1C	98*	-1	-5	7	·
CC1=C(C)/C(=N\OC(=O)/C=C/c2ccccc2)C=CC1=O	87*	0	1	-8	·
COCCn1c(N2CCN(c3ccc(OC)cc3)CC2)nc2c1c(=O)n(C)c(=O)n2C	42	0	-1	-16	7
COc1ccc(NC(=O)CSc2nc(NS(=O)(=O)c3ccccc3)cc(=O)[nH]2)cc1	100*	-3	-4	30	-4
CCN(CCNCC(O)COc1ccccc1C(C)C)c1cccc(C)c1 (centres undefined)	99*	·	-1	3	-5
O=C(COc1ccc(Cl)cc1)NNC(=O)C(=O)NC1CCCCC1	-3	-1	3	1	-1
CCOC(=O)c1c(C)[nH]c(C(=O)OCC(=O)c2c(N)n(C)c(=O)n(C)c2=O)c1C	-7	·	·	·	·
Cn1c2ccccc2c2cc(/C=C(\NC(=O)c3ccccc3)C(=O)O)ccc21	86*	-1	3	5	2
CCn1c(N)c(C(=O)NC)sc1=S	99*	-3	-2	-3	-9
COc1cc(S(=O)(=O)n2nc(C)cc2C)c(OC)cc1Cl	-5	-2	1	65*	-2
Cc1c(C(=O)NCc2cccnc2)sc2nc(-c3ccccc3)cn12	90*	-5	6	-1	·
